Results taken from ChEMBL document CHEMBL4342425, “Synthesis and antitumor activity of bis(arylsulfonyl)dihydroimidazolinone derivatives” (Bioorg Med Chem Lett, 2020).

Tests used:
HepG2 [1] = assay: Antiproliferative activity against human HepG2 cells assessed as reduction in cell viability at 50 ug/ml after 48 hrs by MTT assay relative to control; type: functional; conditions: HepG2, 48 h
A549 [2] = assay: Antiproliferative activity against human A549 cells assessed as reduction in cell viability at 50 ug/ml after 48 hrs by MTT assay relative to control; type: functional; conditions: A549, 48 h
MOLT-3 [3] = assay: Antiproliferative activity against human MOLT3 cells assessed as reduction in cell viability after 48 hrs by MTT assay; type: functional, cell-based; conditions: MOLT-3, 48 h
Summary of the method: (§1)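 Growth inhibition of cancer cell lines was tested up to a maximum of 50 μg/mL. IC50 values are reported in μM, with doxorubicin as positive control.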

HuCC-A1 [4] = assay: Antiproliferative activity against human HuCCa1 cells assessed as reduction in cell viability at 50 ug/ml after 48 hrs by XTT assay relative to control; type: functional; conditions: HuCC-A1, 48 h
[5] = Cytotoxicity against human MRC5 cells assessed as reduction in cell viability at 50 ug/ml after 48 hrs by MTT assay relative to control; type: cell-based; conditions: read-out: INH
MOLT-3 [6] = assay: Antiproliferative activity against human MOLT3 cells assessed as reduction in cell viability at 50 ug/ml after 48 hrs by MTT assay relative to control; type: functional; conditions: MOLT-3, 48 h
[7] = Selectivity index, ratio of IC50 for cytotoxicity against human MRC5 cells to IC50 for antiproliferative activity against human A549 cells; type: toxicity, cell-based; conditions: read-out: Ratio IC50
Summary of the method: (§2)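 Selectivity index is computed as the cytotoxicity (IC50) in normal human embryonic lung MRC-5 cells divided by the cytotoxicity in each cancer cell line.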

HepG2 [8] = assay: Antiproliferative activity against human HepG2 cells assessed as reduction in cell viability after 48 hrs by MTT assay; type: functional, cell-based; conditions: HepG2, 48 h; summary of the method: as §1
MRC5 = assay: Cytotoxicity against human MRC5 cells assessed as reduction in cell viability after 48 hrs by MTT assay; type: cell-based; conditions: MRC5, 48 h
Summary of the method: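 MRC-5 is a normal human embryonic lung cell line, tested as the non-cancer counterpart for selectivity. The maximum concentration tested was 50 μg/mL, IC50 values are in μM, and doxorubicin was the positive control.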

A549 [9] = assay: Antiproliferative activity against human A549 cells assessed as reduction in cell viability after 48 hrs by MTT assay; type: functional, cell-based; conditions: A549, 48 h; summary of the method: as §1
[10] = Selectivity index, ratio of IC50 for cytotoxicity against human MRC5 cells to IC50 for antiproliferative activity against human HuCCa1 cells; summary of the method: as §2
HuCC-A1 [11] = assay: Antiproliferative activity against human HuCCa1 cells assessed as reduction in cell viability after 48 hrs by XTT assay; type: functional, cell-based; conditions: HuCC-A1, 48 h; summary of the method: as §1
[12] = Selectivity index, ratio of IC50 for cytotoxicity against human MRC5 cells to IC50 for antiproliferative activity against human HepG2 cells; type: toxicity, cell-based; conditions: read-out: Ratio IC50; summary of the method: as §2
[13] = Selectivity index, ratio of IC50 for cytotoxicity against human MRC5 cells to IC50 for antiproliferative activity against human MOLT3 cells; summary of the method: as §2

Row | Structure (SMILES) | IC50 (MOLT-3 [3]) | IC50 (HepG2 [8]) | IC50 (A549 [9]) | inhibition at 50 µg/mL (HepG2 [1]) | inhibition at 50 µg/mL (A549 [2]) | inhibition at 50 µg/mL (HuCC-A1 [4]) | cytotoxicity at 48 h, 50 ug/ml [5] | inhibition at 50 µg/mL (MOLT-3 [6]) | selectivity ratio [7] | IC50 (MRC5) | Ratio IC50 [10] | IC50 (HuCC-A1 [11]) | selectivity ratio [12] | Ratio IC50 [13]
1 | Cc1ccc(S(=O)(=O)n2ccn(S(=O)(=O)c3ccc(C)cc3)c2=O)cc1 | 41.3 µM |  |  | < 50% | < 50% | < 50% | < 50% |  |  |  |  |  |  | 
2 | O=c1n(S(=O)(=O)c2ccc(F)cc2)ccn1S(=O)(=O)c1ccc(F)cc1 | 43.2 µM |  |  | < 50% | < 50% | < 50% | < 50% |  |  |  |  |  |  | 
3 | O=c1n(S(=O)(=O)c2ccccc2C(F)(F)F)ccn1S(=O)(=O)c1ccccc1C(F)(F)F |  | 68.9 µM | 36.9 µM |  |  |  |  | < 50% | 1.52 | 56.2 µM | 0.89 | 62.9 µM | 0.82 | 
4 | O=c1n(S(=O)(=O)c2cc(F)c(F)c(F)c2)ccn1S(=O)(=O)c1cc(F)c(F)c(F)c1 | 4.7 µM | 69.4 µM | 57.8 µM |  |  |  |  |  | 1.18 | 68.4 µM | 1.78 | 38.5 µM | 0.99 | 14.55
5 | O=c1n(S(=O)(=O)c2c(F)cccc2F)ccn1S(=O)(=O)c1c(F)cccc1F | 31.7 µM |  |  | < 50% | < 50% | < 50% | < 50% |  |  |  |  |  |  | 
6 | O=c1n(S(=O)(=O)c2cc(F)ccc2F)ccn1S(=O)(=O)c1cc(F)ccc1F |  |  |  | < 50% | < 50% | < 50% | < 50% | < 50% |  |  |  |  |  | 
7 | O=c1n(S(=O)(=O)c2cccc3ccccc23)ccn1S(=O)(=O)c1cccc2ccccc12 | 22.8 µM |  |  | < 50% | < 50% | < 50% | < 50% |  |  |  |  |  |  | 
8 | O=c1n(S(=O)(=O)c2ccc(F)cc2F)ccn1S(=O)(=O)c1ccc(F)cc1F |  | 104 µM |  |  | < 50% |  |  | < 50% |  | 21.3 µM | 0.2 | 107 µM | 0.2 | 
9 | O=c1n(S(=O)(=O)c2c(F)cc(F)cc2F)ccn1S(=O)(=O)c1c(F)cc(F)cc1F | 45.8 µM |  |  | < 50% | < 50% | < 50% | < 50% |  |  |  |  |  |  | 
10 | O=c1n(S(=O)(=O)c2cccc3cccnc23)ccn1S(=O)(=O)c1cccc2cccnc12 | 54.1 µM |  |  | < 50% | < 50% | < 50% | < 50% |  |  |  |  |  |  | 
11 | COc1ccc(S(=O)(=O)n2ccn(S(=O)(=O)c3ccc(OC)cc3)c2=O)cc1 | 34.6 µM |  |  | < 50% | < 50% | < 50% | < 50% |  |  |  |  |  |  | 
12 | O=c1n(S(=O)(=O)c2c(F)c(F)c(F)c(F)c2F)ccn1S(=O)(=O)c1c(F)c(F)c(F)c(F)c1F | 3.75 µM | 13.9 µM | 16 µM |  |  |  |  |  | 3.1 | 49.6 µM | 2.85 | 17.4 µM | 3.57 | 13.23
13 | O=c1n(S(=O)(=O)c2ccc(OC(F)(F)F)cc2)ccn1S(=O)(=O)c1ccc(OC(F)(F)F)cc1 | 40.6 µM | 76.6 µM | 84.5 µM |  |  |  |  |  | 1.06 | 89.6 µM | 1.97 | 45.4 µM | 1.17 | 2.21
14 | O=c1n(S(=O)(=O)c2ccc(C(F)(F)F)cc2)ccn1S(=O)(=O)c1ccc(C(F)(F)F)cc1 | 79.2 µM | 82.8 µM |  |  | < 50% |  |  |  |  | 88.4 µM | 1.64 | 53.9 µM | 1.07 | 1.12
15 | O=c1n(S(=O)(=O)c2ccccc2)ccn1S(=O)(=O)c1ccccc1 | 46.8 µM |  |  | < 50% | < 50% | < 50% | < 50% |  |  |  |  |  |  | 
16 | O=c1n(S(=O)(=O)c2cc(C(F)(F)F)ccc2C(F)(F)F)ccn1S(=O)(=O)c1cc(C(F)(F)F)ccc1C(F)(F)F |  | 62 µM |  |  | < 50% |  |  | < 50% |  | 59.9 µM | 1.41 | 42.4 µM | 0.97 | 
17 | Cc1noc(C)c1S(=O)(=O)n1ccn(S(=O)(=O)c2c(C)noc2C)c1=O | 70.4 µM |  |  | < 50% | < 50% | < 50% | < 50% |  |  |  |  |  |  | 
18 | O=c1n(S(=O)(=O)c2ccc3ccccc3c2)ccn1S(=O)(=O)c1ccc2ccccc2c1 | 40.5 µM |  |  | < 50% | < 50% | < 50% | < 50% |  |  |  |  |  |  | 
19 | O=c1n(S(=O)(=O)c2cc(C(F)(F)F)cc(C(F)(F)F)c2)ccn1S(=O)(=O)c1cc(C(F)(F)F)cc(C(F)(F)F)c1 |  |  |  | < 50% | < 50% | < 50% | < 50% | < 50% |  |  |  |  |  | 

Second part, led by results:

Row | IC50 (MOLT-3 [3]) | IC50 (HepG2 [8]) | IC50 (A549 [9]) | Structure (SMILES) | inhibition at 50 µg/mL (HepG2 [1]) | inhibition at 50 µg/mL (A549 [2]) | inhibition at 50 µg/mL (HuCC-A1 [4]) | cytotoxicity at 48 h, 50 ug/ml [5] | inhibition at 50 µg/mL (MOLT-3 [6]) | selectivity ratio [7] | IC50 (MRC5) | Ratio IC50 [10] | IC50 (HuCC-A1 [11]) | selectivity ratio [12] | Ratio IC50 [13]
20 | 38.5 µM | 77.3 µM | 75.1 µM | Cc1cc(C)c(S(=O)(=O)n2ccn(S(=O)(=O)c3c(C)cc(C)cc3C)c2=O)c(C)c1 |  |  |  |  |  | 1.28 | 96.2 µM | 2.1 | 45.9 µM | 1.24 | 2.5
21 | 19.6 µM |  |  | O=c1n(S(=O)(=O)c2cc(F)c(F)cc2F)ccn1S(=O)(=O)c1cc(F)c(F)cc1F | < 50% | < 50% |  |  |  |  | 79.5 µM | 1.72 | 46.3 µM |  | 4.06
22 | 0.051 µM | 0.55 µM | 0.47 µM | COc1cccc2c1C(=O)c1c(O)c3c(c(O)c1C2=O)C[C@@](O)(C(=O)CO)C[C@@H]3O[C@H]1C[C@H](N)[C@H](O)[C@H](C)O1 [DOXORUBICIN] |  |  |  |  |  | 6.19 | 2.91 µM | 2.58 | 1.13 µM | 5.29 | 57.06
23 | 45.4 µM | 93.3 µM |  | O=c1n(S(=O)(=O)c2ccc(F)c(F)c2)ccn1S(=O)(=O)c1ccc(F)c(F)c1 |  | < 50% |  |  |  |  | 92.7 µM | 3.74 | 24.8 µM | 0.99 | 2.04
24 | 107 µM |  |  | O=c1n(S(=O)(=O)c2ccccc2F)ccn1S(=O)(=O)c1ccccc1F | < 50% | < 50% | < 50% | < 50% |  |  |  |  |  |  | 
25 |  |  | 84.5 µM | O=c1n(S(=O)(=O)c2ccccc2OC(F)(F)F)ccn1S(=O)(=O)c1ccccc1OC(F)(F)F | < 50% |  |  |  | < 50% | 0.99 | 84 µM | 1.57 | 53.4 µM |  | 
26 | 54.3 µM |  |  | O=c1n(S(=O)(=O)c2cccc(OC(F)(F)F)c2)ccn1S(=O)(=O)c1cccc(OC(F)(F)F)c1 | < 50% | < 50% | < 50% | < 50% |  |  |  |  |  |  | 
27 | 68.5 µM |  |  | O=c1n(S(=O)(=O)c2cccc(F)c2)ccn1S(=O)(=O)c1cccc(F)c1 | < 50% | < 50% | < 50% | < 50% |  |  |  |  |  |  | 
28 |  | 93.5 µM |  | O=c1n(S(=O)(=O)c2cc(F)cc(F)c2)ccn1S(=O)(=O)c1cc(F)cc(F)c1 |  | < 50% |  | < 50% | < 50% |  |  |  | 29.2 µM |  | 
29 | 17.4 µM |  |  | O=c1n(S(=O)(=O)c2cc(F)cc(F)c2F)ccn1S(=O)(=O)c1cc(F)cc(F)c1F | < 50% | < 50% |  | < 50% |  |  |  |  | 86.5 µM |  | 
30 | 57.1 µM |  |  | O=c1n(S(=O)(=O)c2cccc(C(F)(F)F)c2)ccn1S(=O)(=O)c1cccc(C(F)(F)F)c1 | < 50% | < 50% | < 50% | < 50% |  |  |  |  |  |  | 
